From PubChem
Sampled rows, rich in hits. Any-hit rate of the full collection: about 9.6%.
PMI activator – increases human mannose-6-phosphate isomerase activity | P34949 | purified human PMI, coupled resazurin fluorescence, 20 min; stronger effect = higher value; 1 = vehicle control, 0 substrate-free wells | activation factor at 20 µM | 0.005% of 190,000 active | AID 1214;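 active = activation factor of 2 or more at 20 µM, relative to plate controls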
Target sequence (P34949 whole entry, looked up): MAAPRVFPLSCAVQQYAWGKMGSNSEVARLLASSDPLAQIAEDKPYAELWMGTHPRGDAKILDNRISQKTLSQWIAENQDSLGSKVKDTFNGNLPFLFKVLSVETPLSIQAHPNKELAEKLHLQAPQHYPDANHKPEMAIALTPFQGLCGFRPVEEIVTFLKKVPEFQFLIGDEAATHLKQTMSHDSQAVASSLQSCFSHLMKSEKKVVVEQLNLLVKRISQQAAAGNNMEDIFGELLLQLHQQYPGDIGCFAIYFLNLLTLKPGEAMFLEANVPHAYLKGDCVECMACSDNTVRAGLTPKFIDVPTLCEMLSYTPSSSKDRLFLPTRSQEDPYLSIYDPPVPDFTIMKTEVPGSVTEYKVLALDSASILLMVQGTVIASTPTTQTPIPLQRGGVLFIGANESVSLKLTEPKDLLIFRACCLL
L major viab – reduces viability of Leishmania major promastigotes; 9% of 200,000 active; resazurin fluorescence viability; inhibition, % at 10 µM; in the data active = inhibition above about 50%;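 note: promastigotes grown with compound for 44 hours at 28 °C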
PTEN del growth – PTEN-deleted cell growth suppression; HCT116 PTEN-null viability, CellTiter-Glo, 60 h; stronger effect = lower value; viability, % at 10 µM; 1.2% of 140,000 active; AID 827;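 active = viability at or below a set limit, 4 SD under the median of all tested compounds, cut at about 3.7% in these data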;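 note: PTEN knockout HCT116 line with beta catenin targeted HCT116 as companion control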
PMI act hi M6P – increases human PMI activity with near-saturating mannose 6-phosphate; P34949; 0.34% of 190,000 active; activation factor at 20 µM; coupled PMI enzyme assay, resazurin fluorescence, 20 min; stronger effect = higher value; 1 = untreated enzyme, 0 = substrate-free blank;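 active = activation factor of 2 or more at 20 µM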
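assay system = human phosphomannose isomerase with PGI, G6PDH, diaphorase coupling enzymes | quantity = 15 ng/mL PMI | incubation = enzyme reaction with compound 20 min at room temperature | medium = HEPES pH 7.4 buffer with MgCl2 and Tween-20 | compound dosing = one concentration, 20 µM, in 1% DMSO | measured by = Diaphorase-driven resazurin-to-resorufin fluorescence, excitation 544, emission 590 nm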
HCT116 bCat-KO – beta-catenin-lacking colon tumor cell growth suppression; HCT116 beta-catenin knockout viability, CellTiter-Glo, 60 h; stronger effect = lower value; viability, % at 10 µM; 1.5% of 140,000 active;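 active = viability at or under a set limit, the compound median less 4 SD, cut at about 6% in these data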;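 note: 0% = Hyamine 1622 control at 20 µM and 100% = untreated cell control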
Starred values were filed as active, the others as inactive; . = not tested or not shown.

SMILES | PMI activator | L major viab | PTEN del growth | PMI act hi M6P | HCT116 bCat-KO
COC(=O)[C@@H]1CCCN1Cc1nc(Cc2ccccc2F)no1 | . | 6 | . | . | .
CCCCC(SCC(=O)Nc1ccccc1)C(=O)O (configuration not stated) | 1 | -3 | 97 | 1 | 100
COc1ccc2nc(SCC(=O)Nc3ccc4sc(C)nc4c3)c(C#N)cc2c1 | 0.8 | -4 | 8 | 0.9 | 25
O=C1C=C(Nc2ccc(Cl)cc2Cl)CC(c2ccco2)C1 (configuration not stated) | 1.1 | 0 | . | 0.9 | .
N#Cc1c2n(c(=S)n(-c3ccc(F)cc3)c1=O)CCCCC2 | 1.1 | 11 | . | 1.1 | .
COC(=O)c1ccccc1NC(=O)C1CCCO1 (configuration not stated) | 1 | -8 | 97 | 1.1 | 97
O=c1c2ccccc2c(C=NCCCN2CCOCC2)c(O)n1Cc1ccc2c(c1)OCO2 | 1 | 86* | . | 1 | .
S=C(NCc1ccco1)Nc1ccc(Oc2ccccc2)cc1 | 0.8 | 17 | . | 0.9 | .
Cc1cc(N2CCN(C)CC2)ccc1NC(=O)c1cccc(S(=O)(=O)N2CCc3ccccc3C2)c1 | 1.1 | 98* | . | 1.1 | .
COc1cc(Nc2ccccc2Cl)c([N+](=O)[O-])nc1[N+](=O)[O-] | 0.9 | 83* | 48 | 0.9 | 53
O=c1[nH]c(CSc2ccccn2)nc2c1oc1ccccc12 | 1 | -7 | . | 1 | .
COc1ccc(OC)c(N2Cc3cc(C)c(C)cc3C2)c1 | 1 | 86* | 86 | 1.4 | 103
COc1ccc(N2C(=O)CC(Sc3ccccc3C(=O)O)C2=O)c([N+](=O)[O-])c1 (configuration not stated) | 1.1 | -6 | . | 1.1 | .
Cn1cc(CNCc2cn(C)nc2-c2ccc(C3CCCCC3)cc2)cn1 | 0.9 | 94* | . | 0.9 | .
COc1ccc(Cl)cc1NC(=O)C1CSC(c2ccncc2)=N1 (configuration not stated) | 0.9 | 18 | 73 | 0.9 | 69
C[C@H](NC(N)=O)C(=O)OCC(=O)NCc1cccs1 | 1 | -5 | . | 0.9 | .
Brc1cccc(-c2nnc3sc(CNCc4ccco4)cn23)c1 | 1.1 | 4 | 91 | 1 | 83
CCCOc1ccc(NC(=O)CC2C(=O)N(CC)C(=S)N2CCCN2CCN(Cc3ccccc3)CC2)cc1 (configuration not stated) | 0.9 | 99* | . | 0.9 | .
COc1ccc(CCNC(=O)Cc2cccs2)cc1 | 1 | 56* | 96 | 0.9 | 85
O=c1[nH]c(N/N=C\c2ccc3c(c2)OCO3)nc2ccccc12 | 0.9 | 51* | . | 1 | .
Cc1cccc2nc(-c3ccccc3)nc(N3CCC(O)(c4ccc(Cl)cc4)CC3)c12 | 0.8 | 79* | 73 | 0.9 | 80
COc1ccc(N2CCN(C(=O)CSc3ncccc3-c3nc4ccccc4[nH]3)CC2)cc1 | 0.9 | 58* | 72 | 0.9 | 72
Cc1ccc2[nH]c3c(N4CCc5ccccc5C4)ncnc3c2c1 | 0.9 | 68* | 11 | 0.9 | 7
Cc1nc2ncnn2c(C)c1CCC(=O)NC(C)c1ccc2c(c1)OCCO2 (configuration not stated) | 0.9 | -4 | 105 | 1 | 95
Cc1ccc(S(=O)(=O)NC(C)(C)CSc2nnc(N)s2)cc1 | 1 | -1 | 95 | 1 | 100
SMILES | PMI activator | L major viab | PTEN del growth | PMI act hi M6P | HCT116 bCat-KO
CCC(=C(c1ccc(OC)cc1)c1ccc(OC)cc1)c1cn(CC(O)CN(CCO)CCO)c2ccccc12 (configuration not stated) | 0.8 | 69* | . | 0.8 | .
CCOc1ccc(S(=O)(=O)N/N=C2/CC(c3ccccc3)Oc3ccccc32)cc1 (configuration not stated) | 0.9 | 50* | 90 | 1 | 89
CCCCC(=Nc1ccccc1OC)C1=C(O)CC(c2ccccc2)CC1=O (configuration not stated) | 1 | 6 | 97 | 0.8 | 98
O=C(NC(Cc1ccc(F)cc1)C(=O)O)c1ccccc1 (configuration not stated) | 1 | 70* | 97 | 1 | 96
CN(C)CCCOc1nc2c(c(=O)n(C)c(=O)n2C)n1C | 1.1 | 2 | 91 | 1.1 | 89
Cn1cc(C(=O)N/N=C/C(Br)=C/c2ccccc2)ccc1=O | 1 | 62* | 3.3* | 1 | 3.6*
